In the library only some 4.6% were active in any assay of this set; here they are far more common.
TAAR1 antagonist: human TAAR1 antagonists, primary screen, Fluo-8 calcium fluorescence, CHO RD-HGA16 cells | AID 624466, 2012 | inhibition, % at 3 µM | Trace amine-associated receptor 1 (Homo sapiens), Q96RJ0 | antagonist | hit rate 1.5% among 360,000;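 active = inhibition above a per-plate cutoff, the mean inhibition of test compounds on that plate plus 3 SD, cut at about 49% in these data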;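 note: 0% = DMSO plus EC80 beta-PEA response and 100% = DMSO alone without agonist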
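Material: RD-HGA16 CHO cells with stable hTAAR1 and Gα16; Dosing: single nominal final test compound concentration of 3 µM; Schedule: seeding 17-24 h prior, 75-min 37 °C, 30-min RT dye loading; Detection: kinetic Fluo-8 calcium fluorescence measurement; Measure: % inhibition from peak post-agonist over basal fluorescence ratio; Benchmarks: vehicle and agonist controls.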
CHO parental Ca: ATP-evoked calcium signal inhibitors, parental CHO, primary screen, counter-screen for OX1R antagonist project, cell-based, fluorescence, Fluo-8 calcium dye. inhibition, % at 5.6 µM. parental CHO-K1, ATP-induced calcium, Fluo-8 fluorescence. hit rate 0.63% among 330,000;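 active = inhibition above that plate's mean sample inhibition plus 3 SD, cut at about 26% in these data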;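 note: 0% = ATP-challenged DMSO wells and 100% = DMSO wells without ATP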
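Assay system: parental CHO cells; Read-out basis: percent inhibition of ATP-evoked calcium rise, normalized to controls; Benchmarks: ATP and no-ATP DMSO wells; Compound dosing: single nominal dose of 5.6 µM per compound; Signal: Fluo-8 calcium dye fluorescence; Also added: ATP as calcium-mobilizing challenge; Repeats: singlicate.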
OX1R antag-1: OX1R (HCRTR1) antagonists, primary screen, fluorescence, CHO/OX1R cells, Fluo-8 calcium, orexin A. AID 434989, 2010. inhibition, % at 5 µM. Orexin/Hypocretin receptor type 1 (Homo sapiens), O43613. hit rate 0.43% among 330,000. Fluo-8 calcium fluorescence;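 active = inhibition above its plate's threshold, mean inhibition of all tested compounds on the plate plus 3 SD, cut at about 37% in these data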;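 note: 0% = orexin A challenge wells and 100% = SB-334867-A antagonist wells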
Target sequence (O43613 whole entry, looked up): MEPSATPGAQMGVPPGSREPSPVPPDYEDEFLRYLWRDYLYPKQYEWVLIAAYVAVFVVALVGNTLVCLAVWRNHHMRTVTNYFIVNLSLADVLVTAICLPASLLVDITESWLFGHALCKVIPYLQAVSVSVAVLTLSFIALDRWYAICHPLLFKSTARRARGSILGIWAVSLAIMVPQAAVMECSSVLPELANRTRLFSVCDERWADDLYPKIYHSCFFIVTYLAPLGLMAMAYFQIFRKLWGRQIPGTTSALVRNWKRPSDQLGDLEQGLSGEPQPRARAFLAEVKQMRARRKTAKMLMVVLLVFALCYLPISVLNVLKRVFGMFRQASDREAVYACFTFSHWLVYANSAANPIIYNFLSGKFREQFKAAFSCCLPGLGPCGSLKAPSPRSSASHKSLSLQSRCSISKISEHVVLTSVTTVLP
TAAR1 agonist: human TAAR1 agonists, primary screen, Fluo-8 calcium fluorescence, CHO RD-HGA16 cells; vehicle wells 0%, saturating PEA agonist 100%; activation, % at 3 µM; hit rate 0.99% among 360,000;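 active = activation above the mean activation of all test compounds in the run plus 3 SD, cut at about 38% in these data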
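Assay system: CHO-derived RD-HGA16 cells with stable Gα16 and human TAAR1; timing: 17-24 h seeding, 75 min 37 °C dye, 30 min RT; read-out: % activation from peak over basal fluorescence ratio, DMSO-to-PEA scaled; measured by: kinetic Fluo-8 calcium fluorescence; benchmarks: low control DMSO, high control PEA (EC100); doses: 3 µM single concentration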
GPR7 antagonist: GPR7 receptor antagonists, primary screen, cell-based, fluorescence, single concentration. Neuropeptides B/W receptor type 1 (Homo sapiens), P48145. GPR7-expressing cells, fluorescence antagonist assay. inhibition, % at 4.4 µM. hit rate 1.1% among 290,000; in the data active = inhibition above about 16%, passing the limit was not always enough;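 note: cells stimulated with the agonist NPW; 0% = agonist with vehicle and 100% = vehicle without agonist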
OX1R antag-2: antagonists of human orexin 1 receptor (OX1R) | Orexin/Hypocretin receptor type 1 (Homo sapiens), O43613 | OX1R-expressing cells, FRET antagonist read-out | inhibition, % at 6.6 µM | hit rate 1.8% among 330,000 | AID 485270, 2010; in the data active = inhibition mostly above about 38%, no sharp cut-off; inactive = mostly below about 40%;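 note: 0% = agonist challenge alone and 100% = reference antagonist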
TAAR1 ag confirm: human TAAR1 agonists, retest of hits, confirmation, Fluo-8 calcium fluorescence, CHO RD-HGA16 cells | shares compounds with TAAR1 agonist | scaled: DMSO 0%, maximal phenethylamine 100% | activation, % at 3 µM | hit rate 82% among 2,400;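 active = activation above a cutoff set at the run's mean compound activation plus 3 SD, cut at about 39% in these data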
Ga16 nonsel ag: nonselective calcium mobilization agonists, CHO-Ga16 cells, counter-screen for hTAAR1 agonist project, cell-based, fluorescence, CHO-Ga16 parental line. shares compounds with TAAR1 agonist. activation, % at 3 µM. hit rate 50% among 2,400. Fluo-8 calcium fluorescence; normalized to maximal ATP response, DMSO zero. AID 651787, 2012;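 active = activation above the run cutoff, the mean activation over all tested wells plus 3 SD, cut at about 12% in these data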;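 note: 0% = DMSO wells and 100% = maximal ATP response on the peak over basal ratio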
TAAR1 desensitize: TAAR1 desensitization by agonist hits, confirmation, counter-screen for TAAR1 agonist project, cell-based, fluorescence, tachyphylaxis; inhibition, % at 3 µM; shares compounds with TAAR1 agonist; CHO RD-HGA16 hTAAR1, Fluo-8 calcium, beta-PEA response inhibition; hit rate 46% among 2,400;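 active = inhibition above the run cutoff, the mean inhibition of all test compounds plus 3 SD, cut at about 49% in these data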;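 note: beta-PEA stimulus applied at its EC80; loss of beta-PEA calcium signal after compound pretreatment read as receptor desensitization; 0% = DMSO with beta-PEA at EC80 and 100% = DMSO alone without agonist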
Ga16 antag count: inhibition of ATP-evoked calcium response in CHO-Ga16 cells, counter-screen for TAAR1 agonist project, cell-based, fluorescence; hit rate 39% among 2,400; CHO-Ga16 ATP-induced calcium, Fluo-8 fluorescence; inhibition, % at 3 µM; shares compounds with TAAR1 agonist;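 active = inhibition above the plate's mean compound inhibition plus 3 SD, computed per plate, cut at about 22% in these data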;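 note: 0% = EC80 ATP with DMSO and 100% = DMSO wells without ATP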
The depositor's hits bear a star; · = no result shown.

SMILES | TAAR1 antagonist | CHO parental Ca | OX1R antag-1 | TAAR1 agonist | GPR7 antagonist | OX1R antag-2 | TAAR1 ag confirm | Ga16 nonsel ag | TAAR1 desensitize | Ga16 antag count
Cc1ccc(NS(=O)(=O)c2ccc(NC(=O)C(C)Sc3ccc(Cl)cc3)cc2)c(C)c1 (configuration not stated) | 17.5 | 12.3 | -3.9 | 51.2* | 17.4 | 10.2 | 25.1 | 10.0 | 20.6 | 26.0*
CN(C)CCCN(C(=O)COc1ccccc1)c1nc2ccc(F)cc2s1 | -0.3 | -12.9 | -30.4 | 11.4 | -12.1 | 7.5 | · | · | · | ·
O=C(/C=C/c1ccc(O)c([N+](=O)[O-])c1)c1ccc2ccccc2c1 | 39.5 | 6.2 | -7.8 | 65.7* | -16.8 | 6.8 | 31.9 | 38.0* | 23.8 | 19.3
COC(=O)C1=C(C)N(Cc2cccc(C(F)(F)F)c2)C(=NCc2cc(OC)c(OC)c(OC)c2)NC1CCc1ccccc1 (configuration not stated) | -10.5 | · | · | 16.9 | · | · | · | · | · | ·
COc1ccc(CNC(=O)c2cc3c(=O)n4cccc(C)c4nc3n(CC3CCCO3)c2=N)cc1 (configuration not stated) | -9.6 | -18.3 | -17.7 | -0.5 | -3.2 | 29.7 | · | · | · | ·
CCN(CCNCC(O)COc1ccccc1C(C)C)c1cccc(C)c1 (configuration not stated) | 42.6 | 30.6* | -5.0 | 73.3* | 7.8 | -12.7 | 78.8* | 19.9* | 57.7* | 38.6*
O=C(O)c1ccc(-c2ccc(/C=N/Nc3ccc([N+](=O)[O-])cc3)o2)cc1 | 82.5* | 64.0* | 77.0* | 130.6* | -6.5 | -1.3 | 85.6* | 66.4* | 88.0* | 70.4*
O=C(Nc1ccccc1)N1CCCN(Cc2ccccc2F)C1 | -12.4 | -9.1 | -20.5 | 1.9 | -1.6 | 3.4 | · | · | · | ·
Cc1ccc(C)c(N2CN(CCC3=CCCCC3)CNC2=S)c1 | 22.9 | -12.8 | -23.0 | 58.8* | 1.4 | 5.9 | 52.9* | 0.8 | 58.6* | 13.9
Cn1c2c(c(=O)n(C)c1=O)CN(CCc1ccccc1)CN2 | 60.5* | -0.7 | -10.3 | 91.3* | 0.4 | 6.0 | 73.7* | 2.6 | 45.0 | 8.5
O=c1[nH]nc(-c2ccc(NCCCO)c([N+](=O)[O-])c2)c2ccccc12 | -3.0 | 0.6 | -15.9 | 1.7 | 2.5 | 26.5 | · | · | · | ·
Cc1cc(N/N=C/c2ccc(O)cc2O)nc(N2CCOCC2)n1 | · | 1.4 | -15.9 | · | -10.1 | 14.4 | · | 3.9 | · | 9.2
Cc1cc(C(=O)OC(C)C(=O)Nc2nc(-c3ccccc3)cs2)c(C)o1 (configuration not stated) | -3.2 | -2.8 | 3.2 | -2.0 | -7.8 | 24.8 | · | · | · | ·
NC(Cc1ccc(F)cc1)c1csc(NC(=O)NC(c2ccccc2)c2ccccc2)n1 (configuration not stated) | 67.8* | · | · | 56.4* | · | · | 25.1 | 23.0* | 35.4 | 44.7*
N/C(Cc1cccc2ccccc12)=N\OC(=O)c1ccc2c(c1)OCO2 | 48.9* | -10.1 | -12.8 | 74.3* | -11.6 | 18.3 | 15.6 | 0.7 | 7.5 | 9.9

Screening data: PubChem BioAssay, The Scripps Research Institute Molecular Screening Center
